Assay results from ChEMBL document CHEMBL4422614 (Eur J Med Chem, 2019).
Calls of active or inactive are those of the source. The rule behind the calls is not given here.

What was measured:
[1] = Metal chelating activity assessed as inhibition of Cu2+-induced amyloid beta (1 to 42 residues) aggregation at 25 uM after 24 hrs by thioflavin-T fluorescence assay (reference value: 156%); design: scale not given: the % may be the effect or the level left
Summary of the method: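 Aβ1-42 was incubated with Cu(II) (CuSO4) with or without compound, and thioflavin T fluorescence was read. The Aβ-alone signal was set as 100%. Mean ± SD of three independent experiments.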

[2] = Antioxidant activity assessed as trolox equivalent of AAPH-induced radical scavenging activity at 10 to 20 uM preincubated for 10 mins followed by AAPH addition measured every minute for 120 mins by ORAC fluorescein assay; format: functional
Summary of the method: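 ORAC values are expressed as trolox equivalents, mean ± SD of three independent experiments.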

SH-SY5Y = assay: Cytotoxicity against human SH-SY5Y cells assessed as effect on cell viability at 10 uM after 24 hrs by MTT assay; format: cell-based
Summary of the method: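 SH-SY5Y viability was measured by MTT after exposure to compounds at 10 µM. Results are percent of vehicle control from three independent experiments.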

[3] = target: 3',5'-cyclic-AMP phosphodiesterase 4D (Homo sapiens, UniProt Q08499); assay: Inhibition of human PDE4D2 (86 to 413 residues) catalytic domain using [3H]-cAMP as substrate after 15 mins by liquid scintillation counting method
Chain of 3',5'-cyclic-AMP phosphodiesterase 4D (Q08499 whole entry, the tested form may be a part): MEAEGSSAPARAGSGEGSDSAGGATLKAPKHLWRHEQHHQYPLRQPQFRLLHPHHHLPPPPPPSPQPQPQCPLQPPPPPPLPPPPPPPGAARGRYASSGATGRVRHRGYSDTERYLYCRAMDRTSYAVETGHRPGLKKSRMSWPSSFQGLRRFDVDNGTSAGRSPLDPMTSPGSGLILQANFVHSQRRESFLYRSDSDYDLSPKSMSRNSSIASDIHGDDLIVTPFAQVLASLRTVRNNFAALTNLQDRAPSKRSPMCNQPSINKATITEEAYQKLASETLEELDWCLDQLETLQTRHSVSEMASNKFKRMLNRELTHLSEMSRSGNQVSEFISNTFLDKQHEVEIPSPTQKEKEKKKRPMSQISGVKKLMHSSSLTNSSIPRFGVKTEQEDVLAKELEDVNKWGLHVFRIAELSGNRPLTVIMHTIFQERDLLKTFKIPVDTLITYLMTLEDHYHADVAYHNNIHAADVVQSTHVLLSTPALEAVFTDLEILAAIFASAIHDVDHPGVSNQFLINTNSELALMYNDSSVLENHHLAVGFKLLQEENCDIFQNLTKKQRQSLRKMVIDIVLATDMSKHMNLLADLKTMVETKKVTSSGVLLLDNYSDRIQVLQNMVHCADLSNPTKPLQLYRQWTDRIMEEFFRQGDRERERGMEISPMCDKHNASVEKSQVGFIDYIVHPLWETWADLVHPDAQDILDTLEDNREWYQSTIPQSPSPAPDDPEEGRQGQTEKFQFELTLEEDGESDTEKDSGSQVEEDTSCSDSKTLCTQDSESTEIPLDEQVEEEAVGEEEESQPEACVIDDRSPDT

in vitro [4] = conditions: PAMPA
[5] = Hepatotoxicity in C57BL/6 mouse assessed as abnormal changes up to 2000 mg/kg, ig after 14 days by microscopic analysis; format: toxicity, organism-based; conditions: in vivo, po, 336 h
Summary of the method: (§1)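 Mice given a single intragastric dose of test compound at various dosages, then observed for 14 days for death and abnormal behaviour. On day 14, animals were sacrificed and heart, liver, lungs and kidneys examined.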

[6] = Toxicity in amyloid beta (25 to 35 residues) induced C57BL/6J mouse model of Alzheimer's disease assessed as loss of body weight at 30 mg/kg/day, ig administered for 26 consecutive days; format: organism-based; conditions: in vivo, po
Summary of the method: (§2)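 Mice were randomized into 7 groups. All except sham got an ICV injection of Aβ25-35 (3 nmol); sham got the same volume of saline ICV. Dosing was intragastric daily for 26 days, with 0.5% CMC-Na as vehicle for sham and model. Body weight, diarrhea and emesis-like behavior were monitored.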

Mus musculus [7] = assay: Cognition enhancement activity in amyloid beta (25 to 35 residues) induced C57BL/6J mouse model of Alzheimer's disease assessed as increase in number of virtual platform crossing at 30 mg/kg/day, ig administered for 26 consecutive days by Morris water maze test; format: functional, organism-based; summary of the method: as §2
[8] = Metal chelating activity of the compound assessed as formation of ferrous-compound complex at 50 uM after 30 mins by UV-vis spectrophotometric analysis
Summary of the method: (§3)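 UV-vis absorption spectra of compound (50 µM) were recorded in HEPES buffer alone and with 50 µM CuSO4, ZnCl2, FeSO4 or FeCl3, and spectral changes were assessed.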

[9] = Acute Toxicity in C57BL/6 mouse assessed as mouse mortality up to 2000 mg/kg, ig measured over 14 days; format: organism-based; conditions: in vivo, po, 336 h; summary of the method: as §1
[10] = Toxicity in amyloid beta (25 to 35 residues) induced C57BL/6J mouse model of Alzheimer's disease assessed as emesis at 30 mg/kg/day, ig administered for 26 consecutive days; format: organism-based; conditions: in vivo, po; summary of the method: as §2
[11] = Metal chelating activity assessed as inhibition of Cu(II)-induced amyloid beta (1 to 42 residues) aggregation at 25 uM after 24 hrs by thioflavin-T fluorescence assay (reference value: 156%); design: scale not given: the % may be the effect or the level left
Summary of the method: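 Aβ1-42 was incubated with CuSO4 with or without compound, and thioflavin T fluorescence was read. Fluorescence is given as percent of Aβ alone, as mean ± SD of three independent experiments.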

Mus musculus [12] = assay: Cognition enhancement activity in amyloid beta (25 to 35 residues) induced C57BL/6J mouse model of Alzheimer's disease assessed as swimming path length in virtual platform at 30 mg/kg/day, ig administered for 26 consecutive days by Morris water maze test (10.2 +/- 3.2 cm); format: functional; summary of the method: as §2
[13] = Acute Toxicity in C57BL/6 mouse lung assessed as abnormal changes up to 2000 mg/kg, ig after 14 days by microscopic analysis; format: organism-based; conditions: in vivo, po, 336 h; summary of the method: as §1
[14] = Metal chelating activity of the compound assessed as formation of zinc-compound complex at 50 uM after 30 mins by UV-vis spectrophotometric analysis; summary of the method: as §3
[15] = Hepatotoxicity in C57BL/6 mouse assessed as tissue damage up to 2000 mg/kg, ig after 14 days by microscopic analysis; format: toxicity, organism-based; conditions: in vivo, po, 336 h; summary of the method: as §1
Mus musculus [16] = assay: (§4) Neuroprotection in amyloid beta (25 to 35 residues) induced C57BL/6J mouse model of Alzheimer's disease assessed as reduction in ratio of apoptotic neuron in DG hippocampus region at 30 mg/kg/day, ig administered for 26 consecutive days by hematoxylin and eosin staining-based light microscopic analysis (reference value: 55.8 +/- 7.2%); format: ADME, organism-based; design: scale not given: the % may be the effect or the level left; conditions: in vivo, po
Summary of the method: (§5)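 Hippocampal CA1, CA3 and DG neurons were stained with H&E after the Aβ25-35 ICV model and 26-day intragastric dosing. Denatured cell index = denatured cells/total cells, n = 5. Values are mean ± SD, two-way ANOVA versus model.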

[17] = Drug metabolism in Sprague-Dawley rat liver microsomes assessed as metabolic rate up to 180 mins in presence of NADPH by UV-based LC-MS/MS analysis; format: ADME, Microsome; conditions: 3 h
[18] = Toxicity in amyloid beta (25 to 35 residues) induced C57BL/6J mouse model of Alzheimer's disease assessed as diarrhea at 30 mg/kg/day, ig administered for 26 consecutive days; format: organism-based; conditions: in vivo, po; summary of the method: as §2
[19] = Acute Toxicity in C57BL/6 mouse up to 2000 mg/kg, ig measured every 14 days; format: organism-based; conditions: in vivo, po, 336 h; summary of the method: as §1
[20] = Metal chelating activity assessed as inhibition of Cu(II)-induced amyloid beta (1 to 42 residues) aggregation at 25 uM after 24 hrs by TEM assay
Summary of the method: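 Samples were prepared as for the ThT assay. 10 µL aliquots were applied to carbon-coated copper grids for 2 min, then stained with 3% phosphotungstic acid for 2 min and imaged by transmission electron microscopy.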

[21] = Metal chelating activity of the compound assessed as formation of cupric-compound complex at 50 uM after 30 mins by UV-vis spectrophotometric analysis; summary of the method: as §3
Mus musculus [22] = assay: Cognition enhancement activity in amyloid beta (25 to 35 residues) induced C57BL/6J mouse model of Alzheimer's disease assessed as swimming time in effective region at 30 mg/kg/day, ig administered for 26 consecutive days by Morris water maze test (4.3 +/- 1.3 sec); format: functional; summary of the method: as §2
[23] = Acute Toxicity in C57BL/6 mouse lung assessed as tissue damage up to 2000 mg/kg, ig after 14 days by microscopic analysis; format: organism-based; conditions: in vivo, po, 336 h; summary of the method: as §1
[24] = Metal chelating activity of the compound assessed as formation of ferric-compound complex at 50 uM after 30 mins by UV-vis spectrophotometric analysis; summary of the method: as §3
[25] = Nephrotoxicity in C57BL/6 mouse assessed as abnormal changes up to 2000 mg/kg, ig after 14 days by microscopic analysis; format: toxicity, organism-based; conditions: in vivo, po, 336 h; summary of the method: as §1
[26] = Nephrotoxicity in C57BL/6 mouse assessed as tissue damage up to 2000 mg/kg, ig after 14 days by microscopic analysis; format: toxicity, organism-based; conditions: in vivo, po, 336 h; summary of the method: as §1
[27] = Metal chelating activity assessed as inhibition of Cu(II)/ascorbate-induced ROS production by measuring […] level at 10 uM by fluorescence assay
Summary of the method: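 A Cu-ascorbate redox system in PBS (pH 7.4) at 37 °C, with Cu(II) 5 µM, ascorbate 150 µM and coumarin-3-carboxylic acid 50 µM as the hydroxyl radical trap. Compound was pre-incubated 10 min before ascorbate was added. Fluorescence of 7-hydroxy-CCA (ex 395, em 450 nm) was read every 30 s for 15 min.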

Mus musculus [28] = assay: as §4, with “CA3” for “DG”, “80.2” for “55.8”, “8.6%)” for “7.2%)”; format: ADME, organism-based; design: scale not given: the % may be the effect or the level left; conditions: in vivo, po; summary of the method: as §5
[29] = Cardiotoxicity in C57BL/6 mouse assessed as tissue damage up to 2000 mg/kg, ig after 14 days by microscopic analysis; format: toxicity, organism-based; conditions: in vivo, po, 336 h; summary of the method: as §1
in vitro [30] = conditions: Sprague-Dawley, rat, liver microsomes
Mus musculus [31] = assay: Cognition enhancement activity in amyloid beta (25 to 35 residues) induced C57BL/6J mouse model of Alzheimer's disease assessed as swimming speed at 4 mg/kg/day, ig administered for 26 consecutive days by Morris water maze test (reference value: 15.6 +/- 2.4 cm/sec); format: functional; summary of the method: as §2
[32] = Cardiotoxicity in C57BL/6 mouse assessed as abnormal changes up to 2000 mg/kg, ig after 14 days by microscopic analysis; format: toxicity, organism-based; conditions: in vivo, po, 336 h; summary of the method: as §1
Mus musculus [33] = assay: Neuroprotection in C57BL/6J mouse model of amyloid beta (25 to 35 residues) induced Alzheimer's disease assessed as reduction in ratio of apoptotic neuron in CA1 hippocampus region at 30 mg/kg/day, ig administered for 26 consecutive days by hematoxylin and eosin staining-based light microscopic analysis (reference value: 40.6 +/- 12.5%); format: ADME, organism-based; design: scale not given: the % may be the effect or the level left; conditions: in vivo, po; summary of the method: as §5
[34] = Acute Toxicity in C57BL/6 mouse assessed as abnormal behavior up to 2000 mg/kg, ig measured over 14 days; format: organism-based; conditions: in vivo, po, 336 h; summary of the method: as §1
Mus musculus [35] = assay: Cognition enhancement activity in amyloid beta (25 to 35 residues) induced C57BL/6J mouse model of Alzheimer's disease assessed as decrease in escape latancy at 30 mg/kg/day, ig administered for 26 consecutive days by Morris water maze test; format: functional, organism-based; summary of the method: as §2

COc1ccc(C(=O)Nc2cc(Cl)c(O)c3ncccc23)cc1OC1CCCC1.Cl
Activity [1]: 70.2% | Activity [2]: 0.56 equiv | Activity (SH-SY5Y): Toxic | IC50 [3]: 3.13 µM

Cl.O=C(Nc1cc(I)c(O)c2ncccc12)c1ccc(OC(F)F)c(OCC2CC2)c1
Activity [2]: 0.69 equiv | Papp at 10 h, 100 ug/ml (in vitro [4]): 7.05 ×10⁻⁶ cm/s | IC50 [3]: 0.426 µM

COc1ccc(C(=O)Nc2ccc(O)c3ncccc23)cc1OC
Activity [2]: 1.34 equiv | IC50 [3]: 7.63 µM

COc1ccc(C(=O)Nc2ccc3cccc(O)c3n2)cc1OC1CCCC1
Activity [2]: 0.7 equiv | Papp at 10 h, 100 ug/ml (in vitro [4]): 16.4 ×10⁻⁶ cm/s | IC50 [3]: 4.64 µM

COc1ccc(C(=O)Nc2ccc(O)c3ncccc23)cc1OC1CCCC1.Cl
Activity [5]: Non-Toxic | Activity [1]: 51% | Activity [6]: Non-Toxic | Activity (Mus musculus [7]): Active | Activity [2]: 0.63 equiv | Activity [8]: Active | Activity [9]: Non-Toxic | Activity [10]: Non-Toxic | Activity [11]: 46% | Activity (Mus musculus [12]): 18 cm | Activity [13]: Non-Toxic | Activity [14]: Active | Activity [15]: Non-Toxic | Activity (Mus musculus [16]): 26.8% | K [17]: 0.0134 min⁻¹ | Activity [18]: Non-Toxic | Activity [19]: Non-Toxic | Activity (SH-SY5Y): Non-Toxic | Activity [20]: Active | Activity [21]: Active | Time (Mus musculus [22]): 6.1 s | Activity [23]: Non-Toxic | Activity [24]: Active | Activity [25]: Non-Toxic | Activity [26]: Non-Toxic | Activity [27]: Active | Activity (Mus musculus [28]): 37.1% | Papp at 10 h, 100 ug/ml (in vitro [4]): 5.9 ×10⁻⁶ cm/s | Activity [29]: Non-Toxic | half-life (in vitro [30]): 51.7 min | Activity (Mus musculus [31]): 15.3 cm/s | Activity [32]: Non-Toxic | Activity (Mus musculus [33]): 13.8% | Activity [34]: Non-Toxic | Activity (Mus musculus [35]): Active | IC50 [3]: 0.492 µM

COc1ccc(C(=O)Nc2cc(I)c(O)c3ncccc23)cc1OC1CCCC1.Cl
Activity [2]: 1.01 equiv | Papp at 10 h, 100 ug/ml (in vitro [4]): 5.86 ×10⁻⁶ cm/s | IC50 [3]: 0.597 µM

C[C@]12CC[C@H]3[C@@H](CCC4=CC(=O)CC[C@@]43C)[C@@H]1CC[C@@H]2O [TESTOSTERONE]
K [17]: 0.301 min⁻¹

O=C(Nc1ccc2cccc(O)c2n1)c1ccc(OC(F)F)c(OCC2CC2)c1
Activity [2]: 0.34 equiv | Papp at 10 h, 100 ug/ml (in vitro [4]): 15.8 ×10⁻⁶ cm/s | IC50 [3]: 4.06 µM
